For data set [1], the system named is Mus musculus. Kind of data set: (§1) Effect on pentobarbitol anesthesia (antagonist activity) in mice by intravenous (iv) administration relative to TRH. The data set is classed as functional, organism-based. An outline of the steps:
(§2)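 Mouse CNS tests followed methods from the authors' earlier paper. The potency ratio versus TRH comes from dose-response data for the test compound and TRH using the parallel line assay method.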

In data set [2] the test system is Mus musculus. Kind of data set: (§3) Effect on reserpine-induced hypothermia (antagonist activity) in mice by intraperitoneal (ip) administration relative to TRH. The data set is classed as functional, organism-based. Summed up: as §2
Data set [3] relates to Mus musculus. Kind of data set: Toxicity and mortality indicates the number of dead animals / number of animals used at dose of 500 mg/kg by administering intravenously (iv) in 3 mice. The data set is classed as organism-based. Further details: dose 500 mg/kg, route intravenous. The settings on record: in vivo. Summed up: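 Acute toxicity in male Std/ddY mice (26-28 g), three to 10 per group. Compound dissolved in physiological saline and given as a single iv dose of 500 mg/kg. Animals observed for 1 week at 23-24 °C. Mortality recorded as dead/used.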

The subject of data set [4] is Mus musculus. Kind of data set: Evaluated for the effect on spontaneous locomotor activity in mice by intraperitoneal (ip) administration relative to TRH.
The test system of data set [5] is Mus musculus. The data set is described as above. This is another data set of the same source.
Data set [6] deals with Mus musculus. Described as §1. The data set is classed as functional. Summed up: (§4)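 Mouse CNS assay run by the method of an earlier report. Potency ratio to TRH derived from dose-response data by parallel line assay.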
Data set [7] deals with Mus musculus. The data set is described as §3. It counts as functional. Summed up: as §4
For data set [8], the system named is Rattus norvegicus. Kind of data set: The thyrotropin (TSH) releasing activity was measured as serum TSH at 0.5 ug/rat dose (i.v.). It counts as functional, organism-based. Summed up: (§5)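 TSH release test in rats run as in the authors' earlier paper. Peptide given iv as μg/rat doses, 4–7 rats per group with a control group. Serum TSH reported in μg/100 mL as mean ± SE. Potency ratio versus TRH from parallel-line analysis of dose-response curves. Groups compared with control by two-tailed Student's t test.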

Data set [9] has as its system Rattus norvegicus. Kind of data set: The thyrotropin (TSH) releasing activity was measured as serum TSH at 0.03125 ug/rat dose (i.v.). It counts as functional, organism-based. Summed up: as §5
Data set [10] can be described thus: Evaluated for the potency ratio from the dose-response curve of TRH and compound by the parallel line assay method. The data set is classed as functional. An outline of the steps: as §5
For data set [11], the system named is Rattus norvegicus. Kind of data set: The thyrotropin (TSH) releasing activity was measured as serum TSH at 0.125 ug/rat dose (i.v.). The data set is classed as functional, organism-based. Summed up: as §5

Activity calls are given as the source filed them. The calls are words filed in the database; no cut-off is given here.

As for `NCCN1C(=O)CC(C(=O)N[C@@H](Cc2c[nH]cn2)C(=O)N2CCC[C@H]2C(N)=O)NC1=O` (mixture of isomers), the outcome in the data set on Mus musculus [1], in the data set with Mus musculus [2] and in the data set on Mus musculus [4] was inactive. Moreover, the Mortality in the data set on Mus musculus [3] worked out at 0.
Consider `CCCCN1C(=O)C[C@@H](C(=O)N[C@@H](Cc2c[nH]cn2)C(=O)N2CCC[C@H]2C(N)=O)NC1=O` [listing 1 of 2 here], for which the Mortality with Mus musculus [3] worked out at 1.
As for `CN1C(=O)C[C@@H](C(=O)N[C@H](Cc2c[nH]cn2)C(=O)O)NC1=O`, the result in the data set with Mus musculus [1], in the data set with Mus musculus [2] and in the data set with Mus musculus [4] was inactive. Besides, the Mortality with Mus musculus [3] was found to be 0.
In the data set with Mus musculus [5], `CCCN1C(=O)C[C@@H](C(=O)N[C@@H](Cc2c[nH]cn2)C(=O)N2CCC[C@H]2C(N)=O)NC1=O` [listing 1 of 2 here] gave an Activity of 0.7.
In the case of `NC(=O)[C@@H]1CCCN1C(=O)[C@H](Cc1c[nH]cn1)NC(=O)C1=NC(=O)NC(=O)C1`, the values for the Activity in the data set on Mus musculus [6], in the data set with Mus musculus [7] and in the data set on Mus musculus [5] were 1.3, 5.5 and 3.1, respectively. In the data set on Mus musculus [3], this compound came in with a Mortality of 0.
For the compound `NC(=O)[C@@H]1CCCN1C(=O)[C@H](Cc1c[nH]cn1)NC(=O)C1CC(=O)N(CCOCc2ccccc2)C(=O)N1` (mixture of isomers), the Activity in the data set with Mus musculus [6] amounted to 0.4; in the data set on Mus musculus [7], 1.1. Also, in the data set on Mus musculus [3], the Mortality stood at 0. Besides, the outcome in the data set on Mus musculus [4] was inactive.
Regarding `CCCCCN1C(=O)C[C@@H](C(=O)N[C@@H](Cc2c[nH]cn2)C(=O)N2CCC[C@H]2C(N)=O)NC1=O` [listing 1 of 2 here], the Mortality in the data set on Mus musculus [3] is 2.
For `CCC[C@H](NC(=O)[C@@H]1CC(=O)N(C)C(=O)N1)C(=O)N1CCC[C@@H]1C(N)=O`, the outcome in the data set with Mus musculus [1], in the data set on Mus musculus [2] and in the data set with Mus musculus [4] was inactive. This compound showed a Mortality in the data set on Mus musculus [3] of 0.
With `NC(=O)[C@@H]1CCCN1C(=O)[C@H](Cc1c[nH]cn1)NC(=O)[C@@H]1CC(=O)N(Cc2ccccc2)C(=O)N1` [listing 1 of 2 here], the Activity is recorded as 1.4 with Mus musculus [6], 6.8 with Mus musculus [7] and 2.3 in the data set with Mus musculus [5].
As to `CN1C(=O)NC(=O)C[C@H]1C(=O)N[C@@H](Cc1c[nH]cn1)C(=O)N1CCC[C@H]1C(N)=O`, the Mortality with Mus musculus [3] came out at 0.
For `CCCCCCCCCCCCCCCCCCN1C(=O)C[C@@H](C(=O)N[C@H](Cc2c[nH]cn2)C(=O)N2CCC[C@@H]2C(N)=O)NC1=O`, the outcome in the data set on Mus musculus [1], in the data set with Mus musculus [2] and with Mus musculus [4] was inactive.
As to `CC(C)N1C(=O)C[C@@H](C(=O)N[C@@H](Cc2c[nH]cn2)C(=O)N2CCC[C@H]2C(N)=O)NC1=O` [listing 1 of 2 here], the Activity in the data set with Mus musculus [6] was 1.9; with Mus musculus [7], 11.5; with Mus musculus [5], 5.
For `CCCCN1C(=O)C[C@@H](C(=O)N[C@@H](Cc2c[nH]cn2)C(=O)N2CCC[C@H]2C(N)=O)NC1=O` [listing 2 of 2 here], in that order: 0.8, 1.8 and 1.2.
With `CCCN1C(=O)C[C@@H](C(=O)N[C@@H](Cc2c[nH]cn2)C(=O)N2CCC[C@H]2C(N)=O)NC1=O` [listing 2 of 2 here], the Mortality in the data set with Mus musculus [3] is given as 0.
Take `C=CCN1C(=O)C[C@@H](C(=O)N[C@@H](Cc2c[nH]cn2)C(=O)N2CCC[C@H]2C(N)=O)NC1=O` [listing 1 of 2 here]: in the data set on Mus musculus [3], the Mortality is on record as 1.
Regarding `CN1C(=O)C[C@@H](C(=O)N[C@@H](Cc2c[nH]cn2)C(=O)N2CCC[C@H]2C(N)=O)N(C)C1=O` [listing 1 of 2 here], the results for the Activity with Mus musculus [6], in the data set with Mus musculus [7] and in the data set with Mus musculus [5] were 1.2, 0.5 and 0.4, respectively.
With `CCCCCN1C(=O)C[C@@H](C(=O)N[C@@H](Cc2c[nH]cn2)C(=O)N2CCC[C@H]2C(N)=O)NC1=O` [listing 2 of 2 here], the Activity in the data set with Mus musculus [6] is reported as 0.4.
As to `CCCCCN1C(=O)C[C@@H](C(=O)N[C@H](Cc2c[nH]cn2)C(=O)N2CCC[C@@H]2C(N)=O)NC1=O`, the outcome in the data set on Mus musculus [2] and with Mus musculus [4] was inactive.
`CC(C)N1C(=O)C[C@@H](C(=O)N[C@@H](Cc2c[nH]cn2)C(=O)N2CCC[C@H]2C(N)=O)NC1=O` [listing 2 of 2 here] displayed a Mortality in the data set with Mus musculus [3] of 0.
Same read-out and setting: for `CN1C(=O)C[C@@H](C(=O)N[C@@H](Cc2c[nH]cn2)C(=O)N2CCC[C@H]2C(N)=O)N(C)C1=O` [listing 2 of 2 here] the value was 0.
`NC(=O)[C@@H]1CCCN1C(=O)[C@H](Cc1c[nH]cn1)NC(=O)C1CC(=O)N(CCO)C(=O)N1` (mixture of isomers): the outcome with Mus musculus [1], in the data set with Mus musculus [2] and in the data set with Mus musculus [4] was inactive. The compound further showed a Mortality in the data set with Mus musculus [3] of 0.
For `CN1C(=O)C[C@@H](C(=O)N[C@H](Cc2c[nH]cn2)C(=O)OCc2ccccc2)NC1=O`, the outcome in the data set with Mus musculus [1], in the data set on Mus musculus [2] and in the data set with Mus musculus [4] was inactive. The compound further returned a Mortality in the data set on Mus musculus [3] of 0.
As to `CN1C(=O)C[C@@H](C(=O)N[C@H](Cc2c[nH]cn2)C(=O)N2CCC[C@@H]2C(=O)O)NC1=O`, the result in the data set with Mus musculus [1], in the data set with Mus musculus [2] and in the data set with Mus musculus [4] was inactive. The compound also came in with a Mortality with Mus musculus [3] of 0.
Take `NC(=O)[C@@H]1CCCN1C(=O)[C@H](Cc1c[nH]cn1)NC(=O)[C@@H]1CC(=O)N(Cc2ccccc2)C(=O)N1` [listing 2 of 2 here]: the Mortality in the data set on Mus musculus [3] turned out to be 3.
For the compound `CCCCN1C(=O)CC(C(=O)N[C@@H](Cc2c[nH]cn2)C(=O)N2CCC[C@H]2C(N)=O)N(C)C1=O` (stereo not given in full), the result with Mus musculus [1], with Mus musculus [2] and in the data set on Mus musculus [4] was inactive. In the data set with Mus musculus [3], this compound displayed a Mortality of 0.
Regarding `C=CCN1C(=O)C[C@@H](C(=O)N[C@@H](Cc2c[nH]cn2)C(=O)N2CCC[C@H]2C(N)=O)NC1=O` [listing 2 of 2 here], the Activity stood at 4.4 with Mus musculus [6], 4.7 with Mus musculus [7] and 5.7 in the data set on Mus musculus [5].
In the case of `NC(=O)[C@@H]1CCCN1C(=O)[C@H](Cc1c[nH]cn1)NC(=O)[C@@H]1CC(=O)N(CC(=O)O)C(=O)N1`, the Activity with Mus musculus [6] and in the data set with Mus musculus [7] was 0.1 each time. The compound also had a Mortality in the data set with Mus musculus [3] of 0. Further, the result in the data set on Mus musculus [4] was inactive.
Regarding `CN1C(=O)NC(=O)C[C@H]1C(=O)N[C@H](Cc1c[nH]cn1)C(=O)N1CCC[C@@H]1C(N)=O`, the outcome in the data set with Mus musculus [1], in the data set with Mus musculus [2] and with Mus musculus [4] was inactive.
On to `CN1C(=O)C[C@@H](C(=O)N[C@@H](Cc2c[nH]cn2)C(=O)N2CCC[C@@H]2C(N)=O)NC1=O`, for which the result in the data set on Mus musculus [1], in the data set on Mus musculus [2] and in the data set with Mus musculus [4] was inactive. The Mortality in the data set on Mus musculus [3] amounted to 0.
For `CN(C)C(=O)[C@H]1CCCN1C(=O)[C@@H](Cc1c[nH]cn1)NC(=O)[C@@H]1CC(=O)N(C)C(=O)N1`, the result in the data set on Mus musculus [1], with Mus musculus [2] and in the data set on Mus musculus [4] was inactive. The Mortality in the data set on Mus musculus [3] is given as 0.
With `NC(=O)[C@@H]1CCCN1C(=O)[C@H](Cc1c[nH]cn1)NC(=O)[C@@H]1CCC(=O)N1`, the values for the Serum TSH in the data set with Rattus norvegicus [8], with Rattus norvegicus [9] and with Rattus norvegicus [11] were 351 µg 100ml-1, 59.1 µg 100ml-1 and 115 µg 100ml-1, respectively. Besides, the Ratio in data set [10] came to 1.
As to `COC(=O)[C@@H](Cc1c[nH]cn1)NC(=O)[C@@H]1CC(=O)N(C)C(=O)N1`, the outcome with Mus musculus [1], in the data set on Mus musculus [2] and in the data set on Mus musculus [4] was inactive. Besides, in the data set on Mus musculus [3], the Mortality was 0.
For `CN1C(=O)C[C@@H](C(=O)N[C@H](Cc2c[nH]cn2)C(=O)N2CCC[C@H]2C(N)=O)NC1=O`, the result in the data set with Mus musculus [1], in the data set with Mus musculus [2] and with Mus musculus [4] was inactive. The same compound had a Mortality in the data set with Mus musculus [3] of 0.
Regarding `NC(=O)[C@@H]1CCCN1C(=O)[C@H](Cc1c[nH]cn1)NC(=O)[C@@H]1CC(=O)N(CCF)C(=O)N1` [listing 1 of 2 here], in the data set on Mus musculus [3], the Mortality worked out at 1.
Take `NC(=O)[C@@H]1CCCN1C(=O)[C@H](Cc1c[nH]cn1)NC(=O)[C@@H]1CC(=O)N(CCF)C(=O)N1` [listing 2 of 2 here]: the results for the Activity in the data set with Mus musculus [6], with Mus musculus [7] and in the data set on Mus musculus [5] were 1.2, 4.1 and 0.9, respectively.
Consider `CN1C(=O)N(Cc2ccccc2)C(=O)CC1C(=O)N[C@@H](Cc1c[nH]cn1)C(=O)N1CCC[C@H]1C(N)=O` (mixture of isomers), for which the outcome in the data set with Mus musculus [1], in the data set on Mus musculus [2] and in the data set on Mus musculus [4] was inactive. In the data set on Mus musculus [3], this compound had a Mortality of 0.
`Cn1c(=O)cc(C(=O)N[C@@H](Cc2c[nH]cn2)C(=O)N2CCC[C@@H]2C(N)=O)[nH]c1=O`: in the data set on Mus musculus [6], the Activity worked out at 0.4. The outcome in the data set with Mus musculus [2] and with Mus musculus [4] was inactive. Also, the Mortality with Mus musculus [3] was 0.

The values above are taken from ChEMBL document CHEMBL1125135, “Synthesis and central nervous system actions of thyrotropin-releasing hormone analogues containing a dihydroorotic acid moiety” (J Med Chem, 1990).
